For twelve molecules, IC50 and Ratio results are on record in ChEMBL document CHEMBL1126709, “Structure-activity relationship studies at the benzodiazepine receptor (BZR): a comparison of the substitutent effects of pyrazoloquinolinone analogs” (J Med Chem, 1993).

The structures appear in SMILES notation.

Assay [1] has as its target GABA-A receptor; anion channel. The experiment in a line: Specific binding of [3H]Ro-151788 to GABA-A Benzodiazepine receptor in rat cortex. A digest of the protocol: (§1)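 Rat brain (Sprague-Dawley) cortex homogenized in 50 mM Tris-citrate pH 7.4, centrifuged at 20000g, washed five times and stored at -80 °C. About 0.12 mg protein was incubated with [3H]Ro15-1788 (1 nM final) for 1 h at 0–4 °C. Nonspecific binding was defined with 10 μM Ro14-7437. Bound label was separated by filtration and counted by scintillation. IC50 was taken from 10-concentration curves run in triplicate.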

The target of assay [2] is GABA-A receptor; anion channel (Rattus norvegicus) (UniProt O09028+P15431+P18506+P18508+P19969+P20236+P23574+P23576+P28471+P28473+P30191+P62813+P63079+P63138+Q91ZM7+Q9ES14). The experiment in a line: Relative binding to GABA-A receptor in the presence and absence of GABA. It is filed as protein-complex assay. A digest of the protocol:
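GABA shift ratio is IC50 without GABA divided by IC50 with GABA. Both were measured as [3H]Ro15-1788 (1 nM) displacement in washed rat cortical membranes, 1 h at 0–4 °C, with filtration and scintillation counting. The GABA arm also contained NaCl (400 mM) and GABA (200 mM, as printed). Curves used 10 concentrations in triplicate.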

Assay [3] has as its target GABA-A receptor; anion channel. Put plainly: Partial agonistic activity against specific binding of [3H]-Ro-15-1788 to GABA-A Benzodiazepine receptor in rat cortex. A digest of the protocol:
as §1

By IC50 is commonly meant the concentration needed to halve the response being measured. Low readings indicate greater potency in that assay, high ones weaker potency in that assay. The molecule `COc1ccccc1-n1[nH]c2c(cnc3ccccc32)c1=O` registered an IC50 in assay [1] of 990 nM. `O=c1c2cnc3ccc(Cl)cc3c2[nH]n1-c1ccccc1` came in with an IC50 in assay [1] of 0.24 nM. The Ratio in assay [2] is 1.1. In assay [3], `O=C1C2C=Nc3ccccc3C2=NN1c1ccccc1` (stereo not drawn) [CGS-8216] yielded a half-maximal inhibitory concentration (IC50) of 0.13 nM. For the same molecule, the Ratio in assay [2] came to 0.99. For `O=C1C2C=Nc3ccccc3C2=NN1c1ccc(Cl)cc1` (stereo not drawn) [CGS-9896], in that order: 0.56 nM and 1.07. Regarding `O=c1c2cnc3ccccc3c2[nH]n1-c1cccc(Cl)c1`, the IC50 in assay [1] stood at 3.9 nM. Further, the Ratio in assay [2] was determined as 1.7. For the molecule `O=c1c2cnc3ccccc3c2[nH]n1-c1ccccc1Cl`, the concentration for half-maximal inhibition (IC50) in assay [1] was found to be 70 nM. Besides, the Ratio in assay [2] was 1. For the molecule `COc1cccc(-n2[nH]c3c(cnc4ccccc43)c2=O)c1`, the IC50 in assay [1] amounted to 0.58 nM. Besides, the Ratio in assay [2] worked out at 1.1.

As for `O=c1c2cnc3ccc(Cl)cc3c2[nH]n1-c1ccccc1Cl`, in assay [1], the IC50 is 8 nM. Also, in assay [2], the Ratio is 1.34. Take `COc1ccc(-n2nc3c4ccccc4[nH]cc-3c2=O)cc1`: in assay [3], the IC50 came to 0.38 nM. In assay [2], the Ratio was 0.94. As to `COc1ccc2c(c1)ncc1c(=O)n(-c3ccccc3)[nH]c12`, the IC50 in assay [1] turned out to be 2.1 nM. For the same molecule, the Ratio in assay [2] was found to be 0.97. In assay [1], `O=c1c2cnc3ccc(Cl)cc3c2[nH]n1-c1ccc(Cl)cc1` gave a half-inhibitory concentration (IC50) of 4 nM. For the same molecule, the Ratio in assay [2] turned out to be 1.47.

Consider `COc1ccc2ncc3c(=O)n(-c4ccccc4)[nH]c3c2c1`, for which the half-inhibitory concentration (IC50) in assay [1] came out at 0.38 nM. The Ratio in assay [2] amounted to 0.91.
